Results of several laboratories.
Compare with care: the assays were run in different laboratories.
Target: Microtubule-associated serine/threonine-protein kinase 1 (MAST1, Homo sapiens, UniProt Q9Y2H9)

Compound | test | conditions | remaining binding [%]
C=CC(=O)N1CCC(C(=O)NCC(=O)N2CCN(c3nc(-c4cnc(N)nc4C(F)F)nc(N4CCOCC4)n3)CC2)CC1 | binding, competition with immobilised ligand | 1 µM | 100
FC(F)(F)Oc1cccc(-c2cnc3ccc(-c4ccncc4)nn23)c1 | cell-free assay, competition with immobilised ligand | 5 µM | 51
O=C(NCCCN1CCOCC1)c1ccc(Nc2ncc(Cl)c(-c3ccc(Cl)s3)n2)cc1 | binding, competition with immobilised ligand | 1 µM | 63
CC1CCCN1c1nccc(-c2cnn3ncccc23)n1 (stereo not drawn) | binding | 1 µM | 100
O=C(NCC1CCOCC1)c1n[nH]cc1NC(=O)c1c(F)cccc1F | binding, competition with immobilised ligand | 1 µM | 51
CC(=O)N1CCC(c2ccc(C(=O)NC3=NCCN3)cc2C(F)(F)F)CC1 | cell-free assay, competition with immobilised ligand | 1 µM | 87
CCN1CCN(Cc2ccc(C(=O)Nc3ccc(C)c(Oc4ccc5c(c4)CC(=O)N5)c3)cc2C(F)(F)F)CC1 | binding, competition with immobilised ligand | 1 µM | 100
CCCOc1ccc([C@@H]2[C@@H](C(=O)O)[C@H](c3ccc4c(c3)OCO4)CN2CC(=O)Nc2c(CC)cccc2CC)cc1 | cell-free assay, competition with immobilised ligand | 1 µM | 100
C[C@@H]1CCN(c2nccc(-c3cnn4ncccc34)n2)C1 | binding | 1 µM | 100
Nc1ncc2c(n1)-c1c([nH]c3ccc(C#CC4CC4)cc13)CCCC2 | binding, competition with immobilised ligand | 1 µM | 62
O=C(c1ccc(Nc2nccc(-c3cc4ccccc4s3)n2)cc1)N1CCC(N2CCCC2)CC1 | binding, competition with immobilised ligand | 1 µM | 53
CN(C)c1ncc(F)c(-c2cnn3ncccc23)n1 | binding | 1 µM | 96
COc1cnc(Nc2cccc(S(N)(=O)=O)c2)nc1N1CCN(c2ccccc2)CC1 | binding, competition with immobilised ligand | 1 µM | 69
COc1ccc2c(c1)O[C@H](c1ccc(OC)c(OC)c1)C[C@@H]2NC(=O)C1(c2ccc3c(c2)OC(F)(F)O3)CC1 | cell-free assay, competition with immobilised ligand | 1 µM | 100
c1cnn2ncc(-c3ccnc(N4CCC45COC5)n3)c2c1 | binding | 1 µM | 55
O=c1nc(-c2ccccn2)sc2ccccc12 | binding, competition with immobilised ligand | 1 µM | 73
N[C@H]1CCN(c2nccc(-c3cnn4ncccc34)n2)C1 | binding | 1 µM | 100
O=C(Nc1cccnn1)N1CC(C/C=C/c2cncc(Oc3ccc(C(F)(F)F)cn3)n2)C1 | cell-free assay, competition with immobilised ligand | 1 µM | 58
O=C(c1ccc(Nc2ncc(Cl)c(-c3ccc(Cl)s3)n2)cc1)N1CCC(N2CCCC2)CC1 | binding, competition with immobilised ligand | 1 µM | 16
CC(=O)C1=C(C)N(c2cccc(C(F)(F)F)c2)C(=O)N[C@@H]1c1ccc(C#N)nc1 | cell-free assay, competition with immobilised ligand | 1 µM | 96.9
COc1ccnn2ncc(-c3ccnc(N(C)C)n3)c12 | binding | 1 µM | 99
